Measurements from ChEMBL document CHEMBL1133715, “Dual function glutamate-related ligands: discovery of a novel, potent inhibitor of glutamate carboxypeptidase II possessing mGluR3 agonist activity” (J Med Chem, 2000).
Several values for one entry are separate records, joined by “and”; a condition that tells them apart may be missing. Identical values can stand only once. Activity calls are given as the source filed them. The rule behind the calls is not given here.

What was measured:
CHO [1] = test: Inhibitory activity against N-acetyl-L-aspartyl-L-glutamate (NAAG) peptidase of rat stably expressed in CHO cells at 100 uM; NA=no activity; assay type: cell-based
[2] = target: Metabotropic glutamate receptor 3 (Homo sapiens, UniProt Q14832); test: Agonist potency against cloned Metabotropic glutamate receptor 3; assay type: functional
Outline: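 mGluR3 activity was measured on a chimeric mGluR3/1a receptor, which carries mGluR3 pharmacology but couples to phospholipase C. Agonist response was read as accumulation of inositol phosphates.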

CHO [3] = test: Inhibitory activity against N-acetyl-L-aspartyl-L-glutamate (NAAG) peptidase of rat stably expressed in CHO cells at 100 uM; assay type: cell-based

Sequence of Metabotropic glutamate receptor 3 (Q14832 whole entry): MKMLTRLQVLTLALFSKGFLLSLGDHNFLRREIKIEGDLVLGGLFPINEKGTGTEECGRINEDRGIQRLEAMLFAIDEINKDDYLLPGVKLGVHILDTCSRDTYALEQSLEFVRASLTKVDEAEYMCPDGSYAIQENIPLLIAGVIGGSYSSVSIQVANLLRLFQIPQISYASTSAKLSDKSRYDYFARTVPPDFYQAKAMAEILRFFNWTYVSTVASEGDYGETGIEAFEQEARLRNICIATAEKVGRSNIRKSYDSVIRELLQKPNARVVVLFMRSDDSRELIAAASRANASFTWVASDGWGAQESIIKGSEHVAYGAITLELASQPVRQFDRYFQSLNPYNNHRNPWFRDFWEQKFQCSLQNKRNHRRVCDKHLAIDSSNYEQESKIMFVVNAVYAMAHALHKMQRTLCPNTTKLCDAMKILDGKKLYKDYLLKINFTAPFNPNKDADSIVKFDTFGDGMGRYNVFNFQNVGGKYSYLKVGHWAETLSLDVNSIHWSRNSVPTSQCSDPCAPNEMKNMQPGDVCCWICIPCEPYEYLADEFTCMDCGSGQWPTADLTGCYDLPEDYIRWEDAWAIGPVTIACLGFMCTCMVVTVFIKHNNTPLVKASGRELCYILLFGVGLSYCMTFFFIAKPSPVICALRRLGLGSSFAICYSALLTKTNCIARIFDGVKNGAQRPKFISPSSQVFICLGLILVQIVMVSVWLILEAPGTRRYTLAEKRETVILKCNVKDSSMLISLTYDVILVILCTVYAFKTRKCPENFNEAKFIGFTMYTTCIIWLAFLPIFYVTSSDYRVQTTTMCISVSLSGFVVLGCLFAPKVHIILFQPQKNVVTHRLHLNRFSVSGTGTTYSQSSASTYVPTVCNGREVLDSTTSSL

| Compound | inhibition (CHO [1]) | EC50 [2] | inhibition (CHO [3]) |
| --- | --- | --- | --- |
| O=C(O)CCC(CC(=O)CC(CCC(=O)O)C(=O)O)C(=O)O (stereo unspecified) | inactive | > 300 µM | – |
| O=C(O)CCC(CP(=O)(O)CC(CCC(=O)O)C(=O)O)C(=O)O (stereo unspecified) | – | 39 µM and 45 µM and 51 µM | 21.7% and 6.9% and 22.3% |
| O=C(O)CCC(=O)CC(CCC(=O)O)C(=O)O (stereo unspecified) | – | – | 35% |
| O=C(O)CC[C@H](CP(=O)(O)C[C@H](CCC(=O)O)C(=O)O)C(=O)O | – | 33 µM | – |
